# Experimental data from different studies.
# Target: Rhodopsin kinase GRK7 (GRK7, Homo sapiens, UniProt Q8WTQ7)
# Residues used in one study (Q8WTQ7 1-553): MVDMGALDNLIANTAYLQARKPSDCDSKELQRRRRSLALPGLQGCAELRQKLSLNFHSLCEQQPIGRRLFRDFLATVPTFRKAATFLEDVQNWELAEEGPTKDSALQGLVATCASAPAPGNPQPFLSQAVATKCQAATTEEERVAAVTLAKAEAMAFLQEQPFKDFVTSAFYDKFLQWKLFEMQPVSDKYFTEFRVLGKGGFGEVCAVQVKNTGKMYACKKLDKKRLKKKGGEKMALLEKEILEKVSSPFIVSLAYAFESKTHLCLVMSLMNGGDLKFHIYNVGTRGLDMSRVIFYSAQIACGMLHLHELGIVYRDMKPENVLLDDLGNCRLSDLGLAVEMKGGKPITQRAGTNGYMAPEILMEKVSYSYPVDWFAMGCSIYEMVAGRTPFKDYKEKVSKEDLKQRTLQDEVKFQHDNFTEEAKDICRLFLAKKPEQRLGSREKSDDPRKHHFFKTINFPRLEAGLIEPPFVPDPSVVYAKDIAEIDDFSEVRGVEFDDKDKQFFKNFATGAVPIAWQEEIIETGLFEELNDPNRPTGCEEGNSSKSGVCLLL
SMILES,test,conditions,endpoint,value
CCCOc1ccc(OC)c(F)c1C(=O)c1ccc(C(=O)N[C@@H]2CNC[C@H]2NC(=O)c2ccc3[nH]ncc3c2)cc1,"enzyme activity, inhibitor",10 µM,remaining activity,107%
O=C(Nc1cnn(-c2csc(C(=O)NC3COC3)c2)c1)Nc1c(F)cccc1Cl,"enzyme activity, inhibitor",5 µM,remaining activity,94%
CN1CC(Oc2cnc(C#N)cc2-c2ccn3nc(NC(=O)C4CC4)cc3c2)C1,"enzyme activity, inhibitor",1 µM,inhibition,-8%
CO[C@@H](C)c1c(Nc2ccc([C@H](N(C)C(=O)C3CCS(=O)(=O)CC3)C(F)(F)F)cc2)cnc2cc(Cl)nn12,"cell-free assay, competition with immobilised ligand",1 µM,remaining binding,100%
COc1cc2ncnc(Nc3ccc(Oc4ccccc4)cc3C)c2cc1OC,"enzyme activity, inhibitor",1 µM,inhibition,-3%
Cc1nc(Cc2cccc(C(F)(F)F)c2)sc1-c1ccc(C(N)=O)nc1,"cell-free assay, competition with immobilised ligand",1 µM,remaining binding,100%
O=C1NC(=O)c2cc(Nc3ccc(F)cc3)c(Nc3ccc(F)cc3)cc21,cell-free assay,0.5 µM,remaining signal,106%
Cc1ccc(C(=O)Nc2ccc(CN3CCN(C)CC3)c(C(F)(F)F)c2)cc1C#Cc1cnc2cccnn12,"enzyme activity, inhibitor",23.5 nM,remaining activity,94%
CC(C)(C)c1nc2c(s1)c1nc(N)ncc1c1ccc(NS(=O)(=O)c3c(F)cccc3F)c(F)c12,"enzyme activity, inhibitor, radiometric",1 µM,remaining activity,81%
CCCOc1ccc([C@H]2[C@H](C(=O)O)[C@@H](c3ccc4c(c3)OCO4)CN2CC(=O)Nc2c(CC)cccc2CC)cc1,"cell-free assay, competition with immobilised ligand",1 µM,remaining binding,100%
C#Cc1cccc(Nc2ncnc3cc(OCCOC)c(OCCOC)cc23)c1,cell-free assay,0.5 µM,remaining signal,98.3%
COc1cc(Cl)c(C(=O)N[C@@H](CN[C@H]2CC[C@@H](N)CC2)Cc2ccc(C#N)cc2)cc1-c1ccc(CN[C@H](C)c2ccc(C)cc2)o1,"enzyme activity, inhibitor",1 µM,remaining activity,102%
O=C(N1CCS(=O)(=O)CC1)N1C[C@H](c2ccc(OC(F)(F)F)cc2)C[C@H](c2nc(C3CC3)no2)C1,"cell-free assay, competition with immobilised ligand",1 µM,remaining binding,100%
CCN(CC)c1ccc(C2=NNC(=O)CC2C)cc1[N+](=O)[O-] (stereo not drawn),"enzyme activity, inhibitor",10 µM,remaining activity,100%
CCC(=O)N[C@H]1CC[C@@H](C(=O)N(C)c2ccc(-c3nc4ccccc4o3)cc2)C1,"cell-free assay, competition with immobilised ligand",1 µM,remaining binding,82%
O=C(Nc1cnn(-c2csc(C(=O)NC3COC3)c2)c1)Nc1ccccc1Cl,"enzyme activity, inhibitor",5 µM,remaining activity,96.4%
N#CCCc1ccc2c(c1)-c1[nH]c3ccc([N+](=O)[O-])cc3c1CC(=O)N2,cell-free assay,0.5 µM,remaining signal,97.7%
Nc1ncnc2occ(-c3ccc(NC(=O)Nc4cc(C(F)(F)F)ccc4F)cc3)c12,"cell-free assay, inhibitor",20 µM,remaining signal,77%
